Measurements: ChEMBL document CHEMBL4038319, “Development of a Potent Inhibitor of the Plasmodium Proteasome with Reduced Mammalian Toxicity” (J Med Chem, 2017)
pIC50, pKi: −log10 of the molar value.

Key:
HepG2 = experiment: Cytotoxicity against human HepG2 cells harboring A16-CD81EGFP assessed as cell viability after 48 hrs by bioluminescence assay; format: cell-based; settings: HepG2, 48 h
Outline: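 HepG2-A16-CD81EGFP cells, 3 × 10^3 per well, seeded 24 h ahead in DMEM with 5% FBS. Viability read by bioluminescence after 48 h and fitted by four-parameter regression; puromycin control.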

Plasmodium falciparum [1] = experiment: Antimalarial activity against asexual blood stage Plasmodium falciparum Dd2 infected in human erythrocytes after 72 hrs by SYBR green 1 dye based fluorescence assay; format: functional, cell-based; settings: Dd2, 72 h
[2] = biological target: T1, constitutive 20S proteasome beta5 subunit (Proteasome Macropain subunit MB1) (Homo sapiens, UniProt P28074); experiment: Inhibition of human constitutive 20S proteasome beta5 subunit using suc-LLVY-AMC as substrate at 50 nM after 60 to 120 mins by fluorescence assay relative to control; settings: probe suc-LLVY-AMC
T1 sequence (P28074 whole entry): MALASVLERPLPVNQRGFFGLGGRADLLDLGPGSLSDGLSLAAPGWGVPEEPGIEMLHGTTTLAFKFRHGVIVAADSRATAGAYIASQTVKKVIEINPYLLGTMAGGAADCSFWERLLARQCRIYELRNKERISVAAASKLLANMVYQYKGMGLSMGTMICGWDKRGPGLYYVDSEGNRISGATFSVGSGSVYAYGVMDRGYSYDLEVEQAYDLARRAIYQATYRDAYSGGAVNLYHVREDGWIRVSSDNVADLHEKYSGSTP
Outline: (§1)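 Pf20S enriched from asynchronous parasite lysate by two-step chromatography; human constitutive 20S from a commercial source. Enzymes at 0.29 nM with 25 μM Suc-LLE-AMC, Suc-LRR-AMC or Suc-LLVY-AMC in 20 mM Tris pH 7.5, 0.02% SDS. Inhibitor and substrate added together; AMC release rate (Ex 340/Em 465) taken from 60–120 min against DMSO.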

Plasmodium falciparum [3] = experiment: Inhibition of schizont stage Plasmodium falciparum 20S proteasome beta5 subunit using suc-LLVY-AMC as substrate at 50 nM after 60 to 120 mins by fluorescence assay relative to control; outline: as §1
[4] = biological target: T2, Proteasome Macropain subunit MB1 (Homo sapiens, UniProt P28074); experiment: Irreversible inhibition of human 20S proteasome beta5 subunit using suc-LLVY-AMC as substrate after 4 hrs at 30 mins time interval by fluorescence assay
T2 sequence (P28074 whole entry): T1 sequence (P28074 whole entry)

Plasmodium falciparum [5] = experiment: Inhibition of early trophozoite stage Plasmodium falciparum 20S proteasome beta5 subunit using suc-LLVY-AMC as substrate at 95 nM after 4 hrs by fluorescence assay relative to control
Outline: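 Sorbitol-synchronized early trophozoites at 5% parasitemia exposed to 95 nM inhibitor for 4 h, then washed and lysed. 15 μg total protein assayed with 25 μM Suc-LLVY-AMC in Tris pH 7.5/0.02% SDS buffer; AMC release compared against DMSO-treated cells.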

[6] = biological target: T3, 20S proteasome beta5 subunit (Proteasome Macropain subunit MB1) (Homo sapiens, UniProt P28074); experiment: Inhibition of human 20S proteasome beta5 subunit using suc-LLVY-AMC as substrate at 150 nM after 60 to 120 mins by fluorescence assay relative to control; settings: probe suc-LLVY-AMC; outline: as §1
T3 sequence (P28074 whole entry): T1 sequence (P28074 whole entry)

Plasmodium falciparum [7] = experiment: Inhibition of schizont stage Plasmodium falciparum 20S proteasome beta1 subunit using z-LLE-AMC as substrate at 150 nM after 60 to 120 mins by fluorescence assay relative to control
Plasmodium falciparum [8] = experiment: Inhibition of schizont stage Plasmodium falciparum 20S proteasome beta2 subunit using z-LRR-AMC as substrate at 150 nM after 60 to 120 mins by fluorescence assay relative to control
Plasmodium falciparum [9] = experiment: Inhibition of schizont stage Plasmodium falciparum 20S proteasome beta5 using suc-LLVY-AMC as substrate at 150 nM after 60 to 120 mins by fluorescence assay relative to control
Plasmodium falciparum [10] = experiment: Growth inhibition of Plasmodium falciparum Dd2 infected in human erythrocytes at 0.5 to 1 nM after 72 hrs by SYBR green 1 dye based fluorescence assay relative to control; format: cell-based; settings: Dd2, 72 h, read-out: GI
Plasmodium falciparum [11] = experiment: Antimalarial activity against stage V gametocytes of Plasmodium falciparum NF54 infected in human erythrocytes after 72 hrs by mitotracker red based […] assay; format: functional, cell-based; settings: NF54, 72 h
Plasmodium falciparum [12] = experiment: Inhibition of schizont stage Plasmodium falciparum 20S proteasome beta1 subunit using z-LLE-AMC as substrate at 450 nM after 60 to 120 mins by fluorescence assay relative to control
Plasmodium falciparum [13] = experiment: Inhibition of schizont stage Plasmodium falciparum 20S proteasome beta2 subunit using z-LRR-AMC as substrate at 450 nM after 60 to 120 mins by fluorescence assay relative to control
Plasmodium falciparum [14] = experiment: Inhibition of schizont stage Plasmodium falciparum 20S proteasome using suc-LLVY-AMC as substrate at 450 nM after 60 to 120 mins relative to control

Compound | pIC50 (HepG2) | pIC50 (Plasmodium falciparum [1]) | inhibition (Plasmodium falciparum [3]) | inhibition (Plasmodium falciparum [5]) | other results
CCCCCC(=O)N[C@H](C(=O)N[C@@H](CCCC)C(=O)N[C@@H](CC(C)C)C(=O)[C@@]1(C)CO1)C(C)C | 6.87 | 8.39 | 10 to 47% | 40 to 60% | inhibition at 0.05 µM [2]: 89%; pKi [4]: 5.43
CCCCCC(=O)N[C@H](Cc1ccncc1)C(=O)N[C@@H](CCCC)C(=O)N[C@@H](CC(C)C)C(=O)[C@@]1(C)CO1 | > 9.55 | 7.66 |  |  | 
CCCCCC(=O)N[C@@H](Cc1ccccc1)C(=O)N[C@@H](CCCC)C(=O)N[C@@H](CC(C)C)C(=O)[C@@]1(C)CO1 | 7.64 | 8.39 |  |  | 
CCCCCC(=O)N[C@@H](Cc1ccc(N)cc1)C(=O)N[C@@H](CCCC)C(=O)N[C@@H](Cc1ccccc1)C(=O)[C@@]1(C)CO1 | 5.47 | 7.09 | 10 to 47% | 40 to 60% | 
CCCCCC(=O)N[C@H](Cc1ccc(N)cc1)C(=O)N[C@@H](Cc1ccc(N)cc1)C(=O)N[C@@H](Cc1ccccc1)C(=O)[C@@]1(C)CO1 | 6.02 | 7.17 |  |  | 
CCCCCC(=O)N[C@@H](Cc1ccc(NC(=O)OC(C)(C)C)cc1)C(=O)N[C@@H](CCCC)C(=O)N[C@@H](CC(C)C)C(=O)[C@@]1(C)CO1 | 7.10 | 8.26 |  |  | 
CCCCCC(=O)N[C@H](C(=O)N[C@@H](CCS(C)(=O)=O)C(=O)N[C@@H](CC(C)C)C(=O)[C@@]1(C)CO1)C(C)C |  |  | 10 to 47% | 40 to 60% | inhibition at 0.15 µM [6]: 98%; inhibition (Plasmodium falciparum [7]): 16%; inhibition (Plasmodium falciparum [8]): 29%; inhibition (Plasmodium falciparum [9]): 45%; inhibition at 0.05 µM [2]: 97%; pKi [4]: 6.43; inhibition at up to 0.001 µM (Plasmodium falciparum [10]): < 10%
CCCCCC(=O)N[C@H](Cc1ccc(N)cc1)C(=O)N[C@@H](Cc1ccc(N)cc1)C(=O)N[C@@H](CC(C)C)C(=O)[C@@]1(C)CO1 | 9.04 | 7.22 |  |  | 
CCCCCC(=O)N[C@H](Cc1c[nH]c2ccccc12)C(=O)N[C@@H](CCCC)C(=O)N[C@@H](CC(C)C)C(=O)[C@@]1(C)CO1 | 6.04 | 8.53 | 10 to 47% | 40 to 60% | inhibition at 0.05 µM [2]: ≤ 10%
CCCCCC(=O)N[C@@H](Cc1ccc(N)cc1)C(=O)N[C@@H](CCCC)C(=O)N[C@@H](CC(C)C)C(=O)[C@@]1(C)CO1 | 8.20 | 8.22 |  |  | 
CCCCCC(=O)N[C@@H](Cc1c[nH]c2ccccc12)C(=O)N[C@@H](Cc1c[nH]c2ccccc12)C(=O)N[C@@H](Cc1ccccc1)C(=O)[C@@]1(C)CO1 | 6.46 | 8.03 | 10 to 47% | 40 to 60% | 
CCCCCC(=O)N[C@@H](Cc1c[nH]c2ccccc12)C(=O)N[C@@H](Cc1c[nH]c2ccccc12)C(=O)N[C@@H](CC(C)C)C(=O)[C@@]1(C)CO1 | 7.93 | 8.43 |  |  | 
CCCCCC(=O)N[C@@H](Cc1ccccc1)C(=O)N[C@@H](CCCC)C(=O)N[C@@H](Cc1ccccc1)C(=O)[C@@]1(C)CO1 | 7.51 | 8.17 |  |  | 
CCCCCC(=O)N[C@@H](Cc1ccncc1)C(=O)N[C@@H](CCCC)C(=O)N[C@@H](CC(C)C)C(=O)[C@@]1(C)CO1 | > 9.55 | 8.48 |  |  | 
CCCCCC(=O)N[C@@H](Cc1ccc(NC(=O)OC(C)(C)C)cc1)C(=O)N[C@@H](CCCC)C(=O)N[C@@H](Cc1ccccc1)C(=O)[C@@]1(C)CO1 | 6.32 | 8.26 | 10 to 47% | 40 to 60% | 
CCCCCC(=O)NC(Cc1ccc(NC(=O)OC(C)(C)C)cc1)C(=O)N[C@@H](Cc1ccc(NC(=O)OC(C)(C)C)cc1)C(=O)N[C@@H](Cc1ccccc1)C(=O)[C@@]1(C)CO1 (single isomer, unassigned) | 7.34 | 7.91 |  |  | 
CCCCCC(=O)NC(Cc1ccc(NC(=O)OC(C)(C)C)cc1)C(=O)N[C@@H](Cc1ccc(NC(=O)OC(C)(C)C)cc1)C(=O)N[C@@H](CC(C)C)C(=O)[C@@]1(C)CO1 (single isomer, unassigned) | 6.93 | 7.87 |  |  | 
CCCCCC(=O)N[C@@H](Cc1ccncc1)C(=O)N[C@@H](CCCC)C(=O)N[C@@H](Cc1ccccc1)C(=O)[C@@]1(C)CO1 | > 9.55 | 8.41 |  |  | 
CCCCCC(=O)N[C@@H](C(=O)N[C@@H](CCCC)C(=O)N[C@@H](CC(C)C)C(=O)[C@@]1(C)CO1)C(C)C | 5.91 | 8.49 | 10 to 47% | 40 to 60% | pIC50 (Plasmodium falciparum [11]): 6.89; inhibition at 0.05 µM [2]: ≤ 10%; inhibition (Plasmodium falciparum [12]): 6%; inhibition (Plasmodium falciparum [13]): 9%; inhibition (Plasmodium falciparum [14]): 45%; pKi [4]: 4.41; inhibition at up to 0.001 µM (Plasmodium falciparum [10]): < 10%
CCCCCC(=O)N[C@@H](Cc1c[nH]c2ccccc12)C(=O)N[C@@H](CCCC)C(=O)N[C@@H](CC(C)C)C(=O)[C@@]1(C)CO1 |  | 8.51 |  |  | 
CCCCCC(=O)N[C@@H](Cc1c[nH]c2ccccc12)C(=O)N[C@@H](CCCC)C(=O)N[C@@H](Cc1ccccc1)C(=O)[C@@]1(C)CO1 | 8.19 | 8.01 |  |  | 
